In ChEMBL document CHEMBL4825685, “Structure activity relationship (SAR) study identifies a quinoxaline urea analog that modulates IKKβ phosphorylation for pancreatic cancer therapy” (Eur J Med Chem, 2021):
The source made the active and inactive calls. The rule behind the calls is not given here.

Columns and labels:
[1] = tested on: MIA PaCa-2; test: Induction of apoptosis in human MIA PaCa-2 cells assessed as increase in caspase 3/7 activation at 10 uM incubated for 24 hrs by Caspase-Glo assay; type: functional, cell-based
Outline: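 MiaPaCa2 cells (2.5 × 10⁴/well) attached overnight, then treated 24 h at 0.1% final DMSO. alamarBlue added at 21 h for 3 h and fluorescence read at 560/590. Caspase-Glo luminescence read 2 h later. Luminescence ×100/fluorescence normalized to DMSO average, n = 3.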

[2] = tested on: MIA PaCa-2; test: Antitumor activity against human MIA PaCa-2 cells xenografted in Foxn1nu athymic nude mouse assessed as reduction in tumor volume at 40 mg/kg, po administered for 4 weeks in combination gemcitabine by digital caliper method relative to control; type: functional; settings: MIA PaCa-2, po, 672 h
Outline: (§1)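 MiaPaCa2 cells (2.5 × 10⁶, with Matrigel 2:1) implanted s.c. in the left flank. Mice randomized at day 20, n = 6 per group. Compound given orally once daily; gemcitabine 15 mg/kg i.p. every 72 h where combined; vehicle 100 µl orally. Tumors measured by caliper every 3 days (1/2 × L × W²). Tumors weighed after sacrifice after day 27. Unpaired t-test.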

[3] = tested on: MIA PaCa-2; test: Anti-migration activity in human MIA PaCa-2 cells at 5 uM measured upto 48 hrs by microscopy based wound scratch method; type: functional, cell-based; settings: time hrs <=48
[4] = AUClast in CD1 mouse at 20 mg/kg, po measured up to 24 hrs measured by LC/MS-MS analysis; type: ADME, organism-based; design: route oral, dose 20 mg/kg, time <=24; settings: in vivo
Outline: (§2)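 Oral 20 mg/kg given in DMSO:PEG400:H2O 1:4:5. Mice killed at 0.083, 0.25, 0.5, 1, 2, 4, 8 and 24 h and plasma analysed by LC/MS/MS with a carbamazepine internal standard. Parameters derived by non-compartmental analysis.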

[5] = tested on: MIA PaCa-2; test: Antitumor activity against human MIA PaCa-2 cells xenografted in Foxn1nu athymic nude mouse assessed as reduction in tumor weight at 40 mg/kg, po administered for 4 weeks […] relative to control; type: functional; design: scale not given: the % may be the effect or the level left; outline: as §1
[6] = Cmax in CD1 mouse at 20 mg/kg, po measured up to 24 hrs measured by LC/MS-MS analysis; type: ADME, organism-based; design: route oral, dose 20 mg/kg, time <=24; settings: in vivo; outline: as §2
[7] = Antiproliferative activity against human T3M4 cells assessed as growth inhibition after 72 hrs by PrestoBlue dye based fluorescence assay; type: functional
[8] = Half life in CD1 mouse at 10 mg/kg, iv measured up to 24 hrs measured by LC/MS-MS analysis; type: ADME, organism-based; settings: in vivo
Outline: (§3)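 Single intravenous 10 mg/kg dose in DMSO:PEG400:H2O 1:5:4. Mice killed at 0.083, 0.25, 0.5, 1, 2, 4, 8 and 24 h. Plasma levels measured by LC/MS/MS against a carbamazepine internal standard. Parameters derived by non-compartmental analysis.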

[9] = tested on: MIA PaCa-2; test: Induction of cell death in human MIA PaCa-2 cells measured after 24 hrs by fluorescent microscopy; type: functional, cell-based
Outline: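 MiaPaCa2 cells treated with 5 and 10 µM for 24 h, then stained with calcein-AM plus ethidium homodimer-1 for 30 min. Live and dead cells imaged by fluorescence microscopy. Dead/total cell ratio computed, n = 3. Two-way ANOVA with Bonferroni test.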

[10] = tested on: MIA PaCa-2; test: Antiproliferative activity against human MIA PaCa-2 cells assessed as growth inhibition after 72 hrs by PrestoBlue dye based fluorescence assay; type: functional
[11] = tested on: MIA PaCa-2; test: Antitumor activity against human MIA PaCa-2 cells xenografted in Foxn1nu athymic nude mouse assessed as reduction in tumor weight at 40 mg/kg, po administered for 4 weeks in combination gemcitabine […]; type: functional; settings: MIA PaCa-2, po, 672 h; outline: as §1
[12] = Tmax in CD1 mouse at 20 mg/kg, po measured up to 24 hrs measured by LC/MS-MS analysis; type: ADME, organism-based; settings: in vivo; outline: as §2
[13] = molecular target: T1, Inhibitor of nuclear factor kappa-B kinase subunit beta (Homo sapiens) (UniProt O14920); test: Inhibition of IKKbeta phosphorylation in human Pancreatic cancer cells at 5 uM by Western blot analysis; settings: Pancreatic cancer cell, time hrs <=24, TDE = time-dependent effect
T1 sequence (whole entry): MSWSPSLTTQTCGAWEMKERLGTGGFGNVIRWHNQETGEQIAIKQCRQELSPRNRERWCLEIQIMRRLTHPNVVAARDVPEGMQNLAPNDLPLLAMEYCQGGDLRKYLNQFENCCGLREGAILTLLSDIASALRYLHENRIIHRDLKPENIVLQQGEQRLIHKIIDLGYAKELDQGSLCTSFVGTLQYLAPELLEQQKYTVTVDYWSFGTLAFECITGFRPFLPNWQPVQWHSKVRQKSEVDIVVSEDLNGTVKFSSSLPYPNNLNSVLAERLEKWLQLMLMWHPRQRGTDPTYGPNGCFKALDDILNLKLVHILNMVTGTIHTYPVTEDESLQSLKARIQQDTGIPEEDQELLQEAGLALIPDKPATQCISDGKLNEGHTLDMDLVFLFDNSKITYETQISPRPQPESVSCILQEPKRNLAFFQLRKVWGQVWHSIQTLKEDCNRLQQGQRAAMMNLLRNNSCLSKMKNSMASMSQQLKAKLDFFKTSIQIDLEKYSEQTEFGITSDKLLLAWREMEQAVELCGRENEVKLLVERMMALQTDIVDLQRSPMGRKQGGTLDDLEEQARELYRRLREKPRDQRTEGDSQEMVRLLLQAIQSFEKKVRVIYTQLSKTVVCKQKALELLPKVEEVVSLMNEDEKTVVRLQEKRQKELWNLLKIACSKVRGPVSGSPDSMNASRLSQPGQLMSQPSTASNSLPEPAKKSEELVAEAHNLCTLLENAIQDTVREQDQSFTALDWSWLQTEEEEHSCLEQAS
Outline: (§4)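 T3M4 cells treated at 0.5–5.0 µM for 6 h, or at 5 µM for 0.5–24 h. Lysates (40 µg protein) run on 4–20% SDS-PAGE and transferred to PVDF. Blots probed for p-IKKβ and IKKβ with β-actin loading control, chemiluminescent detection.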

[14] = Half life in CD1 mouse at 20 mg/kg, po measured up to 24 hrs measured by LC/MS-MS analysis; type: ADME, organism-based; settings: in vivo; outline: as §2
[15] = MRT (0 to infinity) in CD1 mouse at 20 mg/kg, po measured up to 24 hrs measured by LC/MS-MS analysis; type: ADME, organism-based; settings: in vivo; outline: as §2
[16] = tested on: MIA PaCa-2; test: Antitumor activity against human MIA PaCa-2 cells xenografted in Foxn1nu athymic nude mouse assessed as reduction in proliferation index at 40 mg/kg, po administered for 4 weeks by Ki67 staining based assay; type: functional, organism-based
Outline: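 Same xenograft and dosing design. Formalin-fixed paraffin sections (5 µm) stained with anti-Ki-67. Percentage of Ki-67-positive cells counted in 4 fields per tumor, n = 5. Unpaired t-test.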

[17] = AUC (0 to infinity) in CD1 mouse at 20 mg/kg, po measured up to 24 hrs measured by LC/MS-MS analysis; type: ADME, organism-based; design: route oral, dose 20 mg/kg, time <=24; settings: in vivo; outline: as §2
[18] = molecular target: T2, Inhibitor of nuclear factor kappa-B kinase subunit beta (Homo sapiens, UniProt O14920); test: Inhibition of TNFalpha-induced IKKbeta mediated NF-kappaB activation in human Pancreatic cancer cells by luciferase reporter gene assay; design: species or system Pancreatic cancer cell
T2 sequence (O14920 whole entry): T1 sequence (whole entry)

[19] = MRT (0 to infinity) in CD1 mouse at 10 mg/kg, iv measured up to 24 hrs measured by LC/MS-MS analysis; type: ADME, organism-based; settings: in vivo; outline: as §3
[20] = Cmax in CD1 mouse at 10 mg/kg, iv measured up to 24 hrs measured by LC/MS-MS analysis; type: ADME, organism-based; design: route intravenous, dose 10 mg/kg, time <=24; settings: in vivo; outline: as §3
[21] = AUC (0 to infinity) in CD1 mouse at 10 mg/kg, iv measured up to 24 hrs measured by LC/MS-MS analysis; type: ADME, organism-based; design: route intravenous, dose 10 mg/kg, time <=24; settings: in vivo; outline: as §3
[22] = Volume of distribution at steady state in CD1 mouse at 10 mg/kg, iv measured up to 24 hrs measured by LC/MS-MS analysis; type: ADME, organism-based; settings: in vivo, read-out: Vdss; outline: as §3
[23] = AUClast in CD1 mouse at 10 mg/kg, iv measured up to 24 hrs measured by LC/MS-MS analysis; type: ADME, organism-based; design: route intravenous, dose 10 mg/kg, time <=24; settings: in vivo; outline: as §3
[24] = molecular target: T1, Inhibitor of nuclear factor kappa-B kinase subunit beta (Homo sapiens); test: Inhibition of IKKbeta phosphorylation in human Pancreatic cancer cells measured after 6 hr by Western blot analysis; settings: Pancreatic cancer cell, dose 0.5-5 µM; outline: as §4
[25] = Oral bioavailability in CD1 mouse at 20 mg/kg measured up to 24 hrs measured by LC/MS-MS analysis; type: ADME, organism-based; settings: in vivo
Outline: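 %F taken from oral (20 mg/kg, DMSO:PEG400:H2O 1:4:5) and intravenous (10 mg/kg, DMSO:PEG400:H2O 1:5:4) AUC0-∞. Plasma sampled from 0.083 to 24 h and quantified by LC/MS/MS with a carbamazepine internal standard. Non-compartmental analysis.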

[26] = tested on: MIA PaCa-2; test: Antitumor activity against human MIA PaCa-2 cells xenografted in Foxn1nu athymic nude mouse assessed as reduction in tumor volume at 40 mg/kg, po administered for 4 weeks by digital caliper method relative to control; type: functional; design: scale not given: the % may be the effect or the level left; outline: as §1
[27] = tested on: Mus musculus; test: In vivo inhibition of IKKbeta in Foxn1nu athymic nude mouse xenografted with human MIA PaCa-2 cells assessed as reduction in p-IKKbeta level at 40 mg/kg, po administered for 4 weeks by immunohistochemistry analysis; type: functional, organism-based
Outline: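 Same xenograft tissue. Paraffin sections antigen-retrieved in citrate pH 6.0 and stained with p-IKKβ antibody overnight at 4 °C, then HRP secondary. Histoscore (0–15) = proportion score × intensity score (0–3), n = 5. Unpaired t-test.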

Cc1cc(NC(=O)Nc2ccc3ncc(-c4cnn(C)c4)nc3c2)ccc1F
Activity [1]: inactive

Cn1cc(-c2cnc3ccc(NC(=O)Nc4cccc(OC(F)(F)F)c4)cc3n2)cn1
Activity [1]: inactive

Cn1cc(-c2cnc3ccc(NC(=O)Nc4cccc(C(F)(F)F)c4F)cc3n2)cn1
inhibition in vivo at 40 mg/kg [2]: > 90% | Activity [3]: Active | AUC(0-t) at 24 h [4]: 7990 ng·h/mL | Activity [5]: 75% | Cmax [6]: 700 ng/mL | GI50 [7]: 1.7 µM | half-life [8]: 2.7 h | Activity [9]: Dose-Dependent Effect | GI50 [10]: 2.8 µM | inhibition in vivo at 40 mg/kg [11]: > 90% | Tmax [12]: 6 h | inhibition [13]: Tde | half-life [14]: 2.5 h | Activity [1]: Active | MRT inf [15]: 6.3 h | Activity [16]: Active | AUC(0-inf) [17]: 8010 ng·h/mL | IC50 [18]: 3.3 µM | MRT inf [19]: 4.5 h | Cmax [20]: 5980 ng/mL | AUC(0-inf) [21]: 22800 ng·h/mL | Vd [22]: 2 L/kg | AUC(0-t) at 24 h [23]: 20300 ng·h/mL | inhibition [24]: Dose-Dependent Effect | bioavailability [25]: 17.6% | Activity [26]: 75% | Activity [27]: Active

O=C(Nc1ccc(Br)cc1)Nc1ccc2nc(-c3ccco3)c(-c3ccco3)nc2c1
AUC(0-t) at 24 h [4]: 1630 ng·h/mL | Cmax [6]: 300 ng/mL | Tmax [12]: 2.5 h | half-life [14]: 2 h | Activity [1]: inactive | MRT inf [15]: 5.2 h | AUC(0-inf) [17]: 1860 ng·h/mL | IC50 [18]: 8.4 µM | bioavailability [25]: 3.1%

Cc1ccc2nc(NCCN)c3ncc(C)n3c2c1
Activity [1]: inactive
